In ChEMBL document CHEMBL3867438, “Cytotoxic Tirucallane and Apotirucallane Triterpenoids from the Stems of Picrasma quassioides” (J Nat Prod, 2016) one finds IC50 data, which are given here for 25 compounds.

Assay type in all cases: functional, cell-based
Experiment [1] can be described thus: Cytotoxicity against human MKN28 cells assessed as inhibition of cell proliferation after 48 hrs by MTT assay. The conditions noted are these: MKN-28, 48 h. In outline: (§1)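 Cells grown in DMEM with 10% FBS, 100 U/mL penicillin, 100 μg/mL streptomycin, 37 °C, 5% CO2. Seeded 5 × 10^3 cells/well, 12 h, then exposed to compounds for 48 h. MTT (5 mg/mL stock) added for 4 h at 37 °C, formazan dissolved in DMSO, absorbance read at 570 nm. IC50 relative to untreated control. Triplicate, repeated twice; cis-platinum as positive control.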

The nature of experiment [2]: Cytotoxicity against human A549 cells assessed as inhibition of cell proliferation after 48 hrs by MTT assay. The conditions noted are these: A549, 48 h. The method in brief: as §1
For orientation: Tetrazolium dyes change colour on reduction, which living cells bring about.

Experiment [3] in a line: Cytotoxicity against human MCF7 cells assessed as inhibition of cell proliferation after 48 hrs by MTT assay. The conditions noted are these: MCF7, 48 h. The method in brief:
as §1

As for `CCO[C@H]1O[C@@H]([C@H](O)C(C)(C)O)C[C@H]1[C@@H]1CC[C@]2(C)C3=CC[C@H]4C(C)(C)C(=O)CC[C@]4(C)C3=CC[C@@]12C`, the results for the IC50 in experiment [1], in experiment [2] and in experiment [3] were 8.3 µM, over 10 µM and over 10 µM, respectively.

Take `CCO[C@H]1O[C@H](C(C)(C)O)[C@@H](O)C[C@H]1[C@@H]1CC[C@]2(C)C3=CC(=O)[C@H]4C(C)(C)C(=O)CC[C@]4(C)[C@H]3CC[C@@]12C`: the IC50 (usually the point on the concentration scale where inhibition reaches its midpoint) was 8.2 µM in experiment [1], over 10 µM in experiment [2] and over 10 µM in experiment [3].

On to `CC(C)=CCC[C@H](C(=O)O)[C@@H]1CC[C@]2(C)C3=CC[C@@H]4[C@](C)(CC[C@H](O)[C@]4(C)CO)[C@H]3CC[C@@]12C`, for which the IC50 was 9.1 µM in experiment [1], over 10 µM in experiment [2] and over 10 µM in experiment [3].

With `CCO[C@H]1O[C@H](C(C)(C)O)[C@@H](O)C[C@H]1[C@@H]1CC[C@]2(C)C3=CC[C@H]4C(C)(C)C(=O)CC[C@]4(C)[C@H]3CC[C@@]12C`, the IC50 in experiment [1], in experiment [2] and in experiment [3] was over 10 µM throughout.

Consider `C[C@@H](C[C@@H](O)[C@H](O)C(C)(C)O)[C@@H]1CC=C2[C@]3(C)[C@H](O)C[C@H]4C(C)(C)C(=O)CC[C@]4(C)[C@H]3CC[C@]21C`, for which the IC50 in experiment [1], in experiment [2] and in experiment [3] was over 10 µM throughout.

As for `CCO[C@H]1O[C@H](C=C(C)C)C[C@H]1[C@@H]1CC[C@]2(C)C3=CC[C@H]4C(C)(C)[C@@H](O)CC[C@]4(C)[C@H]3CC[C@@]12C`, the IC50 in experiment [1], in experiment [2] and in experiment [3] was over 10 µM each time.

Regarding `COC1OC(C=C(C)C)C[C@H]1[C@@H]1CC[C@]2(C)C3=CC[C@H]4C(C)(C)[C@H](O)CC[C@]4(C)[C@H]3CC[C@@]12C` (stereo not given in full), the IC50 in experiment [1], in experiment [2] and in experiment [3] was over 10 µM throughout.

On to `CCO[C@@H]1O[C@@H]([C@H](O)C(C)(C)O)C[C@H]1[C@@H]1CC[C@]2(C)C3=CC[C@H]4C(C)(C)C(=O)CC[C@]4(C)[C@H]3CC[C@@]12C`, for which the IC50 in experiment [1], in experiment [2] and in experiment [3] was over 10 µM throughout.

As for `CCOC(=O)CC[C@]1(C)[C@H]2CC[C@@]3(C)[C@H]([C@@H](C)CC/C=C(\C)CO)CC[C@]3(C)C2=CC[C@H]1C(C)(C)O`, the IC50 in experiment [1], in experiment [2] and in experiment [3] was over 10 µM in each case.

Regarding `C[C@@H](C[C@@H](O)[C@@H](O)C(C)(C)O)[C@@H]1CC[C@]2(C)C3=CC[C@H]4C(C)(C)C(=O)CC[C@]4(C)[C@H]3CC[C@@]12C`, the IC50 in experiment [1] came out at 6.9 µM; in experiment [2] it was 8 µM; in experiment [3], 8.5 µM.

On to `CC(C)(O)[C@H]1OC[C@H]([C@@H]2CC[C@]3(C)C4=CC[C@H]5C(C)(C)C(=O)CC[C@]5(C)[C@H]4CC[C@@]23C)C[C@H]1O`, for which the IC50 in experiment [1], in experiment [2] and in experiment [3] was over 10 µM throughout.

For `CO[C@@H]1O[C@H](C=C(C)C)C[C@H]1[C@@H]1CC[C@]2(C)C3=CC[C@H]4C(C)(C)[C@H](O)CC[C@]4(C)[C@H]3CC[C@@]12C`, the IC50 in experiment [1], in experiment [2] and in experiment [3] was over 10 µM each time.

`CC(C)(O)[C@H]1OC[C@H]([C@H]2CC[C@]3(C)C4=CC[C@H]5C(C)(C)C(=O)CC[C@]5(C)[C@H]4CC[C@@]23C)C[C@H]1O`: the figures for the IC50 in experiment [1], in experiment [2] and in experiment [3] were 6.7 µM, 7 µM and 9.9 µM, respectively.

Turning to `COC(=O)[C@@H](CCC=C(C)C)[C@@H]1CC[C@]2(C)C3=CC[C@@H]4[C@](C)(CCC(=O)[C@]4(C)CO)[C@H]3CC[C@@]12C`, the IC50 in experiment [1] was 8.3 µM; in experiment [2], over 10 µM; in experiment [3] it was over 10 µM.

Regarding `CC(C)(O)[C@@H]1[C@@H](O)[C@H]([C@@H]2CC=C3[C@]4(C)[C@H](O)C[C@H]5C(C)(C)[C@H](O)CC[C@]5(C)[C@H]4CC[C@]32C)C[C@H]1O`, the IC50 in experiment [1], in experiment [2] and in experiment [3] was over 10 µM in each case.

`CCCCCC(=O)O[C@@H]1C[C@]2(C)C(=CC[C@H]2[C@]2(O)C[C@@H]([C@@H](O)C(C)(C)O)O[C@H]2OC)[C@]2(C)[C@H](O)C[C@H]3C(C)(C)C(=O)C=C[C@]3(C)[C@@H]12`: the half-maximal inhibitory concentration (IC50) in experiment [1], in experiment [2] and in experiment [3] was over 10 µM each time.

Turning to `CCO[C@H]1O[C@@H]([C@H](O)C(C)(C)O)C[C@H]1[C@@H]1CC[C@]2(C)C3=CC=C4C(C)(C)C(=O)CC[C@]4(C)C3=CC[C@@]12C`, the IC50 in experiment [1], in experiment [2] and in experiment [3] was over 10 µM each time.

In the case of `CO[C@H]1O[C@H](C=C(C)C)C[C@H]1[C@@H]1CC[C@]2(C)C3=CC[C@H]4C(C)(C)[C@@H](O)CC[C@]4(C)[C@H]3CC[C@@]12C`, the figures for the IC50 in experiment [1], in experiment [2] and in experiment [3] were 8.8 µM, over 10 µM and over 10 µM, respectively.

Regarding `CCO[C@@H]1O[C@@H](C=C(C)C)C[C@H]1[C@@H]1CC[C@]2(C)C3=CC[C@H]4C(C)(C)[C@@H](O)CC[C@]4(C)[C@H]3CC[C@@]12C`, the IC50 in experiment [1] was 7.9 µM; in experiment [2] it was 8.3 µM; in experiment [3], over 10 µM.

In the case of `C[C@@H](C[C@@H](O)[C@H](O)C(C)(C)O)[C@@H]1CC[C@]2(C)C3=C(C(=O)C[C@@]12C)[C@@]1(C)CCC(=O)C(C)(C)[C@@H]1CC3=O`, the IC50 in experiment [1], in experiment [2] and in experiment [3] was over 10 µM in each case.

As to `C[C@@H](C[C@@H](O)[C@H](O)C(C)(C)O)[C@@H]1CC[C@]2(C)C3=CC(=O)[C@H]4C(C)(C)[C@@H](O)CC[C@]4(C)[C@H]3CC[C@@]12C`, the IC50 in experiment [1], in experiment [2] and in experiment [3] was over 10 µM in each case.

Consider `CCO[C@H]1O[C@@H]([C@H](O)C(C)(C)O)C[C@H]1[C@@H]1CC[C@]2(C)C3=CC[C@H]4C(C)(C)C(=O)CC[C@]4(C)[C@H]3CC[C@@]12C`, for which the IC50 in experiment [1], in experiment [2] and in experiment [3] was over 10 µM each time.

As to `CCO[C@@H]1O[C@H]([C@@H](O)C(C)(C)O)C[C@H]1[C@@H]1CC[C@]2(C)C3=CC[C@H]4C(C)(C)[C@@H](O)CC[C@]4(C)C3=CC[C@@]12C`, the IC50 in experiment [1] was 9.1 µM; in experiment [2] it was over 10 µM; in experiment [3], over 10 µM.

Take `CO[C@H]1O[C@@H](C=C(C)C)C[C@H]1[C@@H]1CC[C@]2(C)C3=CC[C@H]4C(C)(C)[C@@H](O)CC[C@]4(C)[C@H]3CC[C@@]12C`: the IC50 in experiment [1], in experiment [2] and in experiment [3] was over 10 µM throughout.

Turning to `C[C@@H](CC[C@H](O)C(C)(C)O)[C@@H]1CC[C@]2(C)C3=CC[C@H]4C(C)(C)C(=O)CC[C@]4(C)[C@H]3CC[C@@]12C`, the IC50 in experiment [1] is 9.1 µM; in experiment [2], over 10 µM; in experiment [3], over 10 µM.
